The values that follow come from ChEMBL document CHEMBL4024800, “α-Amino-β-carboxymuconate-ε-semialdehyde Decarboxylase (ACMSD) Inhibitors as Novel Modulators of De Novo Nicotinamide Adenine Dinucleotide (NAD+) Biosynthesis” (J Med Chem, 2018).

The species entered for data set [1] is Homo sapiens. The data set can be described thus: Activity at TR (unknown origin). An outline of the steps: (§1)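 Eight-point serial dilutions tested in an in-house AlphaScreen-based nuclear receptor panel; activity derived from nonlinear regression curves.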
In data set [2] the target is 2-amino-3-carboxymuconate-6-semialdehyde decarboxylase (Homo sapiens, UniProt Q8TDX5). Put plainly: Inhibition of human ACMSD expressed in Pichia pastoris using ACMS as substrate by coupled spectrophotometric assay. An outline of the steps: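 Recombinant enzyme purified from Pichia pastoris; ACMS substrate generated in a pre-assay mix from 10 μM 3-hydroxyanthranilic acid by Ralstonia metallidurans 3-hydroxyanthranilate 3,4-dioxygenase, formation monitored at 360 nm. Enzyme and compound then added together; activity from initial rate of absorbance decrease minus a no-enzyme control. Serial dilutions, 1.0% DMSO throughout. IC50 from concentration–response curves, mean ± SD of three independent experiments.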

Data set [3] in a line: Tmax in CD1 mouse at 5 mg/kg, po measured up to 8 hrs post dose. The conditions noted are these: in vivo. It counts as ADME, organism-based. An outline of the steps: (§2)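 Mice dosed orally at 5 mg/kg in 0.5% (w/v) HPMC in water with 5% (v/v) DMSO; blood, liver and kidney concentrations followed to 8 h. AUC0–8h given in h·ng/mL; parameters reported as means.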
The target in data set [4] is T1, Glucocorticoid receptor (Homo sapiens) (UniProt P04150).
T1 sequence (whole entry): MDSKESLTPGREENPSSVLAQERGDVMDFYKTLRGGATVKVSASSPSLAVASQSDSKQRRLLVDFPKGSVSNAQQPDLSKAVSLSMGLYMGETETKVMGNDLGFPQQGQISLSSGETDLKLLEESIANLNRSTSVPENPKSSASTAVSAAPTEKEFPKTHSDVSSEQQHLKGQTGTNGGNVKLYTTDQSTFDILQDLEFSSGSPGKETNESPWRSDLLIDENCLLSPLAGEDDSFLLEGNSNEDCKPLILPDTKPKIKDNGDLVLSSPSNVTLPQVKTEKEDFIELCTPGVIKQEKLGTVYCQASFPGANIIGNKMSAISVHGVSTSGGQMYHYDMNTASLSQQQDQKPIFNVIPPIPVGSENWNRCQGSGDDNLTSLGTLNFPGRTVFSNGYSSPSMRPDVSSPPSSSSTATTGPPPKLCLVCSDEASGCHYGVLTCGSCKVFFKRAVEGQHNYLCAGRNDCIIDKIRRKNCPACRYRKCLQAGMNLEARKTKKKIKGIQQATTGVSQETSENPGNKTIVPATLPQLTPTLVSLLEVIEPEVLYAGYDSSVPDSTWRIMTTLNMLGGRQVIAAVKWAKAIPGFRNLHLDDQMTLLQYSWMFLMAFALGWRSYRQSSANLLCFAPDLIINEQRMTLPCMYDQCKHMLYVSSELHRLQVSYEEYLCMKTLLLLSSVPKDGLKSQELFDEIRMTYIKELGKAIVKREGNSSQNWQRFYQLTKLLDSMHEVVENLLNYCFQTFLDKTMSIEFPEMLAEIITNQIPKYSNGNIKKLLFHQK
Put plainly: Activity at GR (unknown origin). An outline of the steps:
as §1

A short description of data set [5]: Volume of distribution at steady state in CD1 mouse at 0.5 mg/kg, iv measured up to 24 hrs post dose. It counts as ADME, organism-based. The conditions noted are these: in vivo, read-out: Vdss. The procedure, abridged: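 Mice given 0.5 mg/kg IV in saline containing 5% (v/v) DMSO and 20% (v/v) PEG400; blood pharmacokinetic parameters reported as means.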
For data set [6], the target named is T2, Bile acid receptor (Homo sapiens) (UniProt Q96RI1).
T2 sequence (whole entry): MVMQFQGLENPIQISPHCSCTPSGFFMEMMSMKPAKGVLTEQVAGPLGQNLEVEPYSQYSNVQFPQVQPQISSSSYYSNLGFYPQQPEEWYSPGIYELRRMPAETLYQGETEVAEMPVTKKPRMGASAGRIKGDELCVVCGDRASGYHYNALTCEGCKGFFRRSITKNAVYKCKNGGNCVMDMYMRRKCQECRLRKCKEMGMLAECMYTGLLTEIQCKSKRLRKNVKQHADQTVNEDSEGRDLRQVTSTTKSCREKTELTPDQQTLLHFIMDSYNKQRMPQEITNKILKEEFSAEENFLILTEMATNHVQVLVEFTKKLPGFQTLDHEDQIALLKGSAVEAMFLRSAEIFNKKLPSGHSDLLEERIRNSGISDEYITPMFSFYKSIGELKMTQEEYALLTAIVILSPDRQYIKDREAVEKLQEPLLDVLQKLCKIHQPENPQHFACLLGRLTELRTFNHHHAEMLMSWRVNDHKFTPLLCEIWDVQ
The data set can be described thus: Activity at FXR (unknown origin). An outline of the steps:
as §1

Data set [7] in a line: Ratio of AUClast in mouse liver to blood at 5 mg/kg, po measured up to 8 hrs post dose.
The test system of data set [8] is Mus musculus. The data set can be described thus: In vivo inhibition of ACMSD in C57BL/6 mouse assessed as increase in NAD+ levels in liver at 15 and 30 mg/kg/day for 10 days dosed as diet supplement by ion-pair C18- HPLC chromatography. It counts as functional, organism-based. An outline of the steps:
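Male mice given the compound in the diet for 10 days; vehicle 5% DMSO, 20% PEG. After a 3 h fast, livers snap-frozen and ground; NAD+ extracted by sonication in HClO4, quantified by ion-pair C18 HPLC and normalised to BCA protein. One-way ANOVA with Dunnett's test.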

Data set [9] relates to Mus musculus. The data set can be described thus: In vivo inhibition of ACMSD in CD1 mouse kidney at 5 mg/kg, po after 0.5 to 2 hrs. Type of data set: functional, organism-based. An outline of the steps: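 CD1 mice dosed orally at 5 mg/kg in 0.5% (w/v) HPMC in water with 5% (v/v) DMSO; kidneys collected at various times, snap-frozen and ground. Tissue powder homogenised in 50 mM Tris pH 7.5, 0.15 M NaCl with protease inhibitors, spun 38 000g 20 min at 4 °C. Supernatant assayed spectrophotometrically with 30 μM 3-hydroxyanthranilic acid; activity normalised to BCA protein. One-way ANOVA with Dunnett's test.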

For data set [10], the target named is Cytochrome P450 2D6 (Homo sapiens, UniProt P10635). The data set can be described thus: Inhibition of recombinant human CYP2D6 expressed in baculosomes expression system using fluorogenic-BOMCC as substrate by fluorescent homogeneous assay. Type of data set: ADME. The procedure, abridged:
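Recombinant CYP baculosomes with fluorogenic substrates, at concentrations below their Km; homogeneous fluorescence read-out, run in triplicate. IC50 classes: <1 μM potent, 1–10 μM moderate, >10 μM weak or none.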

Data set [11] can be described thus: AUClast in mouse kidney at 5 mg/kg, po measured up to 8 hrs post dose. It counts as ADME, organism-based. Details: time < 8 hr, dose 5 mg/kg, route oral. An outline of the steps:
as §2

Active and inactive are the calls of the source. The calls are words filed in the database; no cut-off is given here.

2-amino-3-carboxymuconate-6-semialdehyde decarboxylase, sequence (Q8TDX5 whole entry): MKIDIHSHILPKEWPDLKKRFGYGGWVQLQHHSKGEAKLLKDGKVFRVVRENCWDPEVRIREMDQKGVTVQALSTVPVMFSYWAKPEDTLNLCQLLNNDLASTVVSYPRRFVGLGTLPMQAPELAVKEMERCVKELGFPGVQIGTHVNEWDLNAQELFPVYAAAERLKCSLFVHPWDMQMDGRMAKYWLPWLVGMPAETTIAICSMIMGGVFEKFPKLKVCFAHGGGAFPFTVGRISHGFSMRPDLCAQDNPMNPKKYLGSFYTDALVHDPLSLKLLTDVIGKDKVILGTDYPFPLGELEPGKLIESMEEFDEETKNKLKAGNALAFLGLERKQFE
Cytochrome P450 2D6, sequence (P10635 whole entry): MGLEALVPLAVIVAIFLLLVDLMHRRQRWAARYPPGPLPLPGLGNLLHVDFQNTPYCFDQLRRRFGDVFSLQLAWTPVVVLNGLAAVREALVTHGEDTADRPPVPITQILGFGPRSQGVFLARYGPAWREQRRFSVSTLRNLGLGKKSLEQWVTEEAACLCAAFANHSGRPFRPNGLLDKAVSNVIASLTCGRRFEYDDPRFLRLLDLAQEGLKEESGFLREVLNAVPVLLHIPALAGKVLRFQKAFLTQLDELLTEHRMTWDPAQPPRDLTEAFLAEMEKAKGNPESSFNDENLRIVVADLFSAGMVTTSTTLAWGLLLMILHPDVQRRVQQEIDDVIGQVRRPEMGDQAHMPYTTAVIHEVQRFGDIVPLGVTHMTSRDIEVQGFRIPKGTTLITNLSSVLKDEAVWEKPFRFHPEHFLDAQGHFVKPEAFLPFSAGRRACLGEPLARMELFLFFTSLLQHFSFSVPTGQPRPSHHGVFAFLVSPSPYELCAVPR

For the compound `N#Cc1c(-c2cccs2)nc(SCc2cccc(CC(=O)O)c2)[nH]c1=O`, the result in [1], in data set [4] and in data set [6] was inactive. Also, the IC50 (usually the concentration that inhibits the measured activity by half) was 13 nM in data set [2] and above 10000 nM in data set [10]. Further, in [3], the Tmax (usually the time at which the peak concentration occurs) turned out to be 2 h. Besides, in data set [5], the Vd worked out at 0.273 L/kg. Also, the Kp (commonly tissue or fluid exposure divided by exposure in the circulation) at 8 h in data set [7] is 1.5. The inhibition entry in data set [8] and in data set [9] was “Active” each time. Besides, the AUC(0-t) (commonly the area under the concentration-time curve up to a stated or last time point) at 8 h in data set [11] was determined as 36600 ng·h/mL.
